Assay results: ChEMBL document CHEMBL3627693, “Novel aminotetrazole derivatives as selective STAT3 non-peptide inhibitors” (Eur J Med Chem, 2015)
Active and inactive are the calls of the source. The calls are words filed in the database; no cut-off is given here.

How the values were obtained:
[1] = target: T1, Signal transducer and activator of transcription 3 (Homo sapiens, UniProt P40763); experiment: Inhibition of STAT3 (unknown origin) expressed in Oncostatin M induced human HeLa cells at 50 uM incubated for 1 hr by luciferase reporter gene assay; assay type: cell-based
T1 sequence (P40763 whole entry): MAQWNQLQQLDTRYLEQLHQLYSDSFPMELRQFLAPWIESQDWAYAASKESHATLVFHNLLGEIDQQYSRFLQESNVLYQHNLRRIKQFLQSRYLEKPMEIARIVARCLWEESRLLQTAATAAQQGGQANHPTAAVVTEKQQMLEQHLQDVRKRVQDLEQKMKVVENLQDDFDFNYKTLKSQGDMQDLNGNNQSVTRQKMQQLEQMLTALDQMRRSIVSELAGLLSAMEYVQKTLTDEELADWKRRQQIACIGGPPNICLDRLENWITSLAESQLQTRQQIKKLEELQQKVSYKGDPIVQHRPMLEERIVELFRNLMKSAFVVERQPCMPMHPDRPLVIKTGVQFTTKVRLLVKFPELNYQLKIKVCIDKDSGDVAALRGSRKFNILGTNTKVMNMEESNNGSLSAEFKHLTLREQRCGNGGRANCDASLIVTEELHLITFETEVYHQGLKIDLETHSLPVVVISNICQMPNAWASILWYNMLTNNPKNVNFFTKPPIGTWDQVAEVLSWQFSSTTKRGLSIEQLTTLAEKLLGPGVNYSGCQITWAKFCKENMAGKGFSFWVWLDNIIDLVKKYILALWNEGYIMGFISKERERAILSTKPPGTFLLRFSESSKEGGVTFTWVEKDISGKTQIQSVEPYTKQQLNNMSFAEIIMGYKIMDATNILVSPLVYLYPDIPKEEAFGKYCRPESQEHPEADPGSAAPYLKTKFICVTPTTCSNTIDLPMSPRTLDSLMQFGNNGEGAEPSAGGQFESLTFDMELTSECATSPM

HeLa = experiment: Cytotoxicity against human HeLa cells at 50 uM; assay type: cell-based
B9 = experiment: Cytotoxicity against mouse B9 cells assessed as decrease in cell proliferation at 50 uM after 72 hrs by MTT assay; assay type: functional, cell-based
PBL = experiment: Induction IFN-gamma production in human PBL cells co-cultured with HT29 cells at 50 uM after 24 hrs by ELISA; assay type: functional, cell-based
CD4-positive T cell [2] = experiment: Induction of polarization of C57BL/6 mouse spleen naive CD4+ lymphocytes into Th17 lymphocytes assessed as decrease in FoxP3 transcription at 50 uM; assay type: functional, tissue-based
[3] = target: T2, Signal transducer and activator of transcription 1-alpha/beta (Homo sapiens) (UniProt P42224); experiment: Inhibition of STAT1 (unknown origin) expressed in IFN-gamma induced human HeLa cells at 50 uM incubated for 1 hr by luciferase reporter gene assay; assay type: cell-based
T2 sequence (whole entry): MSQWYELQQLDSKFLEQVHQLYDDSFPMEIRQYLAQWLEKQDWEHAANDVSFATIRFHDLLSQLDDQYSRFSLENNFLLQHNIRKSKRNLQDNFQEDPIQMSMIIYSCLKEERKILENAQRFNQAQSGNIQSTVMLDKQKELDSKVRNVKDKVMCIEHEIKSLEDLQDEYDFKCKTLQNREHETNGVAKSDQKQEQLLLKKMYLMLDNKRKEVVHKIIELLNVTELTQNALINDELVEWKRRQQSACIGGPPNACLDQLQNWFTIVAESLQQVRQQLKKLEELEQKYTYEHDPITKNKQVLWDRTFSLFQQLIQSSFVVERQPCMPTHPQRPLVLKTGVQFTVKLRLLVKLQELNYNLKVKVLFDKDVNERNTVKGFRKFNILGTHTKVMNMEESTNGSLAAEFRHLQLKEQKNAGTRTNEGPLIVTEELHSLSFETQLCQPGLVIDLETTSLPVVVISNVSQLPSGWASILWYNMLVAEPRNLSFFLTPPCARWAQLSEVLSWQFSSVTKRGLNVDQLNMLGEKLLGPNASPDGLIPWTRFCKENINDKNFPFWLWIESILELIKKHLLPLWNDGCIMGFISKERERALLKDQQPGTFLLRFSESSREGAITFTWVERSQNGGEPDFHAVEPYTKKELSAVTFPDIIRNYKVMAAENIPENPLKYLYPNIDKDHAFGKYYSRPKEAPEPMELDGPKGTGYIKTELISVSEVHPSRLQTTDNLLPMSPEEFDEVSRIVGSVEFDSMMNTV

[4] = target: T1, Signal transducer and activator of transcription 3; conditions: HeLa, 100 uM
[5] = target: T1, Signal transducer and activator of transcription 3; experiment: Displacement of fluorescent peptide 5-FAM-G(pTyr)LPQTV-CONH2 from GST-tagged full-length human STAT3 preincubated for 60 mins followed by fluorescent peptide addition measured after 30 mins by fluorescence polarization assay
Summary of the method: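 Full-length GST-STAT3 (100 nM) preincubated 60 min at room temperature with compound at various concentrations or vehicle, in 50 mM NaCl, 10 mM Hepes pH 7.5, 1 mM EDTA, 0.01% Triton X-100, 2 mM DTT. Labelled peptide then added to 10 nM final, 30 min room temperature. FP read with excitation 480, emission 535 (P and S pol).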

CD4-positive T cell [6] = experiment: Induction of polarization of C57BL/6 mouse spleen naive CD4+ lymphocytes into Treg lymphocytes assessed as decrease in FoxP3 transcription at 50 uM; assay type: functional, tissue-based
CD4-positive T cell [7] = experiment: Induction of polarization of C57BL/6 mouse spleen naive CD4+ lymphocytes into Th1 lymphocytes assessed as decrease in Tbet transcription; assay type: functional, tissue-based
[8] = target: T1, Signal transducer and activator of transcription 3; conditions: HeLa, 100 uM; remark: listed apart in the source
[9] = target: T1, Signal transducer and activator of transcription 3; experiment: Inhibition of STAT3 (unknown origin) expressed in Oncostatin M induced human HeLa cells incubated for 1 hr by luciferase reporter gene assay
[10] = target: T2, Signal transducer and activator of transcription 1-alpha/beta (Homo sapiens); experiment: Displacement of fluorescent peptide 5-FAM-G(pTyr)YIKTE- CONH2 from GST-tagged human STAT1b preincubated for 60 mins followed by fluorescent peptide addition measured after 30 mins by fluorescence polarization assay
Summary of the method: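 GST-tagged human STAT1b preincubated 60 min at room temperature with compound at various concentrations or vehicle in 50 mM NaCl, 10 mM Hepes pH 7.5, 1 mM EDTA, 0.01% Triton X-100, 2 mM DTT. Labelled peptide added to 10 nM final, 30 min room temperature. Fluorescence polarization read with excitation 480, emission 535.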

MDA-MB-231 [11] = experiment: Cytotoxicity against human MDA-MB-231 cells assessed as decrease in cell proliferation after 72 hrs by MTT assay; assay type: functional, cell-based
MDA-MB-231 [12] = experiment: Cytotoxicity against human MDA-MB-231 cells transfected with STAT3C assessed as decrease in cell proliferation after 72 hrs by MTT assay; assay type: functional, cell-based
CD4-positive T cell [13] = experiment: Induction of polarization of C57BL/6 mouse spleen naive CD4+ lymphocytes into Treg lymphocytes assessed as decrease in ROR-gamma-t transcription at 50 uM; assay type: functional, tissue-based
CD4-positive T cell [14] = experiment: Induction of polarization of C57BL/6 mouse spleen naive CD4+ lymphocytes into Th17 lymphocytes assessed as decrease in ROR-gamma-t transcription at 50 uM; assay type: functional, tissue-based

SMILES	inhibition [1]	Activity (HeLa)	Activity (B9)	Activity (PBL)	Activity (CD4-positive T cell [2])	inhibition [3] [%]	inhibition [4]	Activity [5]	Activity (CD4-positive T cell [6])	Activity (CD4-positive T cell [7])	inhibition [8]	IC50 [9] [µM]	Activity [10]	Activity (MDA-MB-231 [11])	Activity (MDA-MB-231 [12])	Activity (CD4-positive T cell [13])	Activity (CD4-positive T cell [14])
CCOc1cc(/C=C(\C#N)C(=O)NC2CCCCC2C)ccc1OCC(=O)O (stereo not given)	Active	Toxic	–	–	–	–	–	–	–	–	–	–	–	–	–	–	–
COc1cc(CNc2nn[nH]n2)cc(Cl)c1OCc1ccc([N+](=O)[O-])cc1	70.2%	–	Dose-dependent effect	Active	Active	15.7	Active	Active	Active	inactive	Active	25.7	inactive	Dose-dependent effect	inactive	Active	Active
Brc1cc2c(cc1COc1ccc(-c3nn[nH]n3)cc1)OCO2	Active	Toxic	–	–	–	–	–	–	–	–	–	–	–	–	–	–	–
